Experimental data reported in article PMC9328817 (Journal of Food and Drug Analysis, 2016).
Where a SMILES comes first, the peptide text is derived from it.

B1: lactoferrin: iron-binding multifunctional protein in camel milk (protein, UniProt Q9TUM0 20-708, looked up)
Lactotransferrin: ASKKSVRWCTTSPAESSKCAQWQRRMKKVRGPSVTCVKKTSRFECIQAISTEKADAVTLDGGLVYDAGLDPYKLRPIAAEVYGTENNPQTHYYAVAIAKKGTNFQLNQLQGLKSCHTGLGRSAGWNIPMGLLRPFLDWTGPPEPLQKAVAKFFSASCVPCVDGKEYPNLCQLCAGTGENKCACSSQEPYFGYSGAFKCLQDGAGDVAFVKDSTVFESLPAKADRDQYELLCPNNTRKPVDAFQECHLARVPSHAVVARSVNGKEDLIWKLLVKAQEKFGRGKPSGFQLFGSPAGQKDLLFKDSALGLLRISSKIDSGLYLGSNYITAIRGLRETAAEVELRRAQVVWCAVGSDEQLKCQEWSRQSNQSVVCATASTTEDCIALVLKGEADALSLDGGYIYIAGKCGLVPVLAESQQSPESSGLDCVHRPVKGYLAVAVVRKANDKITWNSLRGKKSCHTAVDRTAGWNIPMGLLSKNTDSCRFDEFLSQSCAPGSDPRSKLCALCAGNEEGQNKCVPNSSERYYGYTGAFRCLAENVGDVAFVKDVTVLDNTDGKNTEQWAKDLKLGDFELLCLNGTRKPVTEAESCHLAVAPNHAVVSRIDKVAHLEQVLLRQQAHFGRNGRDCPGKFCLFQSKTKNLLFNDNTECLAKLQGKTTYEEYLGPQYVTAIAKLRRCSTSPLLEACAFLMR

How the values were obtained:
HepG2 cells = experiment: MTT viability assay; assay type: cell-based; details: for Inhibitory effect on the growth of HepG2 cancer cells (in words): 0-1 mg/mL; for Growth inhibition of HepG2 cells: highest concentration tested 1 mg/mL, 24, 48 and 72 hours
Summary of the method: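 HepG2 cells were grown in DMEM with 10% FBS, L-glutamine and 1% penicillin/streptomycin at 37°C, humidified, 5% CO2, and treated in log phase at 80% confluence. After seeding and 24 h incubation, cells received peptides at 0–1 mg/mL for 24, 48 or 72 h. MTT was added (4 h, dark, 37°C), DMSO was added, and A570 was read against untreated cells.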

cancer cell growth = details: cited from earlier work

| Molecule | Inhibitory effect on the growth of HepG2 cancer cells (in words) (HepG2 cells) | Growth inhibition of HepG2 cells (HepG2 cells) | Reduction of cancer cell growth (cancer cell growth) [%] |
| --- | --- | --- | --- |
| CC(C)C[C@H](NC(=O)[C@H](CCC(N)=O)NC(=O)[C@H](CC(=O)O)NC(=O)[C@H](CCC(N)=O)NC(=O)[C@H](CCC(N)=O)NC(=O)[C@H](CCC(=O)O)NC(=O)[C@H](CC(=O)O)NC(=O)[C@H](CCC(=O)O)NC(=O)[C@@H](NC(=O)[C@H](CCC(N)=O)NC(=O)[C@H](CCC(N)=O)NC(=O)[C@H](CCC(N)=O)NC(=O)[C@H](CCC(=O)O)NC(=O)[C@H](CCC(=O)O)NC(=O)[C@@H](N)CC(C)C)[C@@H](C)O)C(=O)O [LL-15] (H-LEEQQQTEDEQQDQL-OH) | no significant inhibitory effects | about 20% | – |
| CC(C)C[C@H](NC(=O)CNC(=O)[C@@H](N)CCCNC(=N)N)C(=O)N[C@@H](Cc1c[nH]cn1)C(=O)N1CCC[C@H]1C(=O)N[C@H](C(=O)N1CCC[C@H]1C(=O)N[C@@H](CCC(N)=O)C(=O)O)C(C)C [RQ-8] (H-RGLHPVPQ-OH) | no significant inhibitory effects | about 20% | – |
| CC(C)C[C@H](NC(=O)[C@H](CCCNC(=N)N)NC(=O)[C@H](Cc1c[nH]cn1)NC(=O)[C@H](CC(C)C)NC(=O)[C@H](CCC(=O)O)NC(=O)[C@H](CCC(=O)O)NC(=O)[C@H](CC(C)C)NC(=O)[C@@H](N)Cc1ccc(O)cc1)C(=O)N[C@@H](CC(N)=O)C(=O)N[C@@H](C)C(=O)NCC(=O)N[C@@H](Cc1ccc(O)cc1)C(=O)O [YY-11] (H-YLEELHRLNAGY-OH) | no significant inhibitory effects | about 20% | – |
| B1 | – | – | 56 |
